Measured values taken from ChEMBL document CHEMBL4610092, “Cytotoxic Nitrogenated Azaphilones from the Deep-Sea-Derived Fungus Chaetomium globosum MP4-S01-7” (J Nat Prod, 2020).

Tests used:
MGC-803 [1] = assay: Cytotoxicity against human MGC803 cells assessed as reduction in cell viability measured after 72 hrs by CCK8 assay; assay type: functional, cell-based; conditions: MGC-803, 72 h
Outline: (§1)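 MGC803 or AGS cells (RPMI 1640, 10% FBS, 5% CO₂, 37 °C) plated at 3 × 10³ per well overnight, then exposed to 0.1–10 μM for 72 h. Viability was read by CCK8 absorbance at 450 nm, and IC₅₀ was calculated from the concentration series.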

AGS [2] = assay: Cytotoxicity against human AGS cells assessed as reduction in cell viability measured after 72 hrs by CCK8 assay; assay type: functional, cell-based; outline: as §1
MGC-803 [3] = assay: Induction of apoptosis in human MGC803 cells assessed as early apoptotic cells at 5 uM measured after 48 hrs FITC-A/PE-A staining based flow cytometry (reference value: 0.59 to 3.54%); assay type: functional
MGC-803 [4] = assay: Induction of apoptosis in human MGC803 cells assessed as early apoptotic cells at 0.2 uM measured after 48 hrs FITC-A/PE-A staining based flow cytometry (reference value: 0.59 to 3.54%); assay type: functional
MGC-803 [5] = assay: Induction of apoptosis in human MGC803 cells assessed as necrotic cells at 1 uM measured after 48 hrs FITC-A/PE-A staining based flow cytometry (reference value: 0.9 to 2.18%); assay type: functional
AGS [6] = assay: Induction of apoptosis in human AGS cells assessed as necrotic cells at 0.5 uM measured after 48 hrs FITC-A/PE-A staining based flow cytometry (reference value: 1.35 to 2.69%); assay type: functional
AGS [7] = assay: Induction of apoptosis in human AGS cells assessed as early apoptotic cells at 5 uM measured after 48 hrs FITC-A/PE-A staining based flow cytometry (reference value: 1.77 to 2.91%); assay type: functional
MGC-803 [8] = assay: Induction of apoptosis in human MGC803 cells assessed as necrotic cells at 0.5 uM measured after 48 hrs FITC-A/PE-A staining based flow cytometry (reference value: 0.9 to 2.18%); assay type: functional
MGC-803 [9] = assay: Induction of apoptosis in human MGC803 cells assessed as viable cells at 0.2 uM measured after 48 hrs FITC-A/PE-A staining based flow cytometry (reference value: 94.89 to 96.41%); assay type: functional; conditions: MGC-803, 48 h, read-out: Activity
AGS [10] = assay: Induction of apoptosis in human AGS cells assessed as early apoptotic cells at 1 uM measured after 48 hrs FITC-A/PE-A staining based flow cytometry (reference value: 1.77 to 2.91%); assay type: functional
AGS [11] = assay: Induction of apoptosis in human AGS cells assessed as late apoptotic cells at 0.2 uM measured after 48 hrs FITC-A/PE-A staining based flow cytometry (reference value: 1.89 to 3.49%); assay type: functional
AGS [12] = assay: Induction of apoptosis in human AGS cells assessed as necrotic cells at 0.2 uM measured after 48 hrs FITC-A/PE-A staining based flow cytometry (reference value: 1.35 to 2.69%); assay type: functional
AGS [13] = assay: Induction of apoptosis in human AGS cells assessed as viable cells at 5 uM measured after 48 hrs FITC-A/PE-A staining based flow cytometry (reference value: 92.05 to 93.85%); assay type: functional; conditions: read-out: Activity
AGS [14] = assay: Induction of apoptosis in human AGS cells assessed as viable cells at 1 uM measured after 48 hrs FITC-A/PE-A staining based flow cytometry (reference value: 92.05 to 93.85%); assay type: functional; conditions: read-out: Activity
MGC-803 [15] = assay: Induction of apoptosis in human MGC803 cells assessed as late apoptotic cells at 5 uM measured after 48 hrs FITC-A/PE-A staining based flow cytometry (reference value: 0.67 to 0.82%); assay type: functional
MGC-803 [16] = assay: Induction of apoptosis in human MGC803 cells assessed as early apoptotic cells at 0.5 uM measured after 48 hrs FITC-A/PE-A staining based flow cytometry (reference value: 0.59 to 3.54%); assay type: functional
MGC-803 [17] = assay: Induction of apoptosis in human MGC803 cells assessed as viable cells at 1 uM measured after 48 hrs FITC-A/PE-A staining based flow cytometry (reference value: 94.89 to 96.41%); assay type: functional; conditions: MGC-803, 48 h, read-out: Activity
MGC-803 [18] = assay: Induction of apoptosis in human MGC803 cells measured after 48 hrs FITC-A/PE-A staining based flow cytometry; assay type: functional, cell-based
MGC-803 [19] = assay: Induction of apoptosis in human MGC803 cells assessed as late apoptotic cells at 1 uM measured after 48 hrs FITC-A/PE-A staining based flow cytometry (reference value: 0.67 to 0.82%); assay type: functional
AGS [20] = assay: Induction of apoptosis in human AGS cells assessed as necrotic cells at 1 uM measured after 48 hrs FITC-A/PE-A staining based flow cytometry (reference value: 1.35 to 2.69%); assay type: functional
AGS [21] = assay: Induction of apoptosis in human AGS cells measured after 48 hrs FITC-A/PE-A staining based flow cytometry; assay type: functional, cell-based
AGS [22] = assay: Induction of apoptosis in human AGS cells assessed as early apoptotic cells at 0.2 uM measured after 48 hrs FITC-A/PE-A staining based flow cytometry (reference value: 1.77 to 2.91%); assay type: functional
MGC-803 [23] = assay: Induction of apoptosis in human MGC803 cells assessed as necrotic cells at 5 uM measured after 48 hrs FITC-A/PE-A staining based flow cytometry (reference value: 0.9 to 2.18%); assay type: functional
MGC-803 [24] = assay: Induction of apoptosis in human MGC803 cells assessed as late apoptotic cells at 0.2 uM measured after 48 hrs FITC-A/PE-A staining based flow cytometry (reference value: 0.9 to 2.18%); assay type: functional
MGC-803 [25] = assay: Induction of apoptosis in human MGC803 cells assessed as late apoptotic cells at 0.5 uM measured after 48 hrs FITC-A/PE-A staining based flow cytometry (reference value: 0.9 to 2.18%); assay type: functional
MGC-803 [26] = assay: Induction of apoptosis in human MGC803 cells assessed as viable cells at 0.5 uM measured after 48 hrs FITC-A/PE-A staining based flow cytometry (reference value: 94.89 to 96.41%); assay type: functional; conditions: MGC-803, 48 h, read-out: Activity
AGS [27] = assay: Induction of apoptosis in human AGS cells assessed as late apoptotic cells at 5 uM measured after 48 hrs FITC-A/PE-A staining based flow cytometry (reference value: 1.89 to 3.49%); assay type: functional
AGS [28] = assay: Induction of apoptosis in human AGS cells assessed as late apoptotic cells at 1 uM measured after 48 hrs FITC-A/PE-A staining based flow cytometry (reference value: 1.89 to 3.49%); assay type: functional
AGS [29] = assay: Induction of apoptosis in human AGS cells assessed as viable cells at 0.2 uM measured after 48 hrs FITC-A/PE-A staining based flow cytometry (reference value: 92.05 to 93.85%); assay type: functional; conditions: read-out: Activity
AGS [30] = assay: Induction of apoptosis in human AGS cells assessed as viable cells at 0.5 uM measured after 48 hrs FITC-A/PE-A staining based flow cytometry (reference value: 92.05 to 93.85%); assay type: functional; conditions: read-out: Activity
MGC-803 [31] = assay: Induction of apoptosis in human MGC803 cells assessed as viable cells at 5 uM measured after 48 hrs FITC-A/PE-A staining based flow cytometry (reference value: 94.89 to 96.41%); assay type: functional; conditions: MGC-803, 48 h, read-out: Activity
MGC-803 [32] = assay: Induction of apoptosis in human MGC803 cells assessed as necrotic cells at 0.2 uM measured after 48 hrs FITC-A/PE-A staining based flow cytometry (reference value: 0.9 to 2.18%); assay type: functional
AGS [33] = assay: Induction of apoptosis in human AGS cells assessed as necrotic cells at 5 uM measured after 48 hrs FITC-A/PE-A staining based flow cytometry (reference value: 1.35 to 2.69%); assay type: functional
AGS [34] = assay: Induction of apoptosis in human AGS cells assessed as early apoptotic cells at 0.5 uM measured after 48 hrs FITC-A/PE-A staining based flow cytometry (reference value: 1.77 to 2.91%); assay type: functional
MGC-803 [35] = assay: Induction of apoptosis in human MGC803 cells assessed as early apoptotic cells at 1 uM measured after 48 hrs FITC-A/PE-A staining based flow cytometry (reference value: 0.59 to 3.54%); assay type: functional
AGS [36] = assay: Induction of apoptosis in human AGS cells assessed as late apoptotic cells at 0.5 uM measured after 48 hrs FITC-A/PE-A staining based flow cytometry (reference value: 1.89 to 3.49%); assay type: functional

`CC(=O)O[C@H]1C(=O)[C@@]2(C)[C@H]([C@H](OC(=O)c3ccccc3)[C@]3(O)C[C@H](OC(=O)[C@H](O)[C@@H](NC(=O)c4ccccc4)c4ccccc4)C(C)=C1C3(C)C)[C@]1(OC(C)=O)CO[C@@H]1C[C@@H]2O` [PACLITAXEL] showed an IC50 (MGC-803 [1]) of 3800 nM.

`CC[C@H](C)/C=C/C1=CC2=C(Cl)C(=O)[C@@]3(C)OC(=O)C(C(=O)[C@@H](C)[C@@H](C)O)=C3C2=CN1CC=C(C)C` was tested, and the IC50 (AGS [2]) was 2900 nM and the IC50 (MGC-803 [1]) was 3000 nM.

Compound `CCC(=O)C1=C2C3=CN(C/C=C(\C)CCC=C(C)C)C(/C=C/[C@@H](C)CC)=CC3=C(Cl)C(=O)[C@@]2(C)OC1=O` has an IC50 (AGS [2]) of 1200 nM and an IC50 (MGC-803 [1]) of 2200 nM.

In the case of `CC[C@H](C)/C=C/C1=CC2=C(Cl)C(=O)[C@@]3(C)OC(=O)C(C(=O)[C@@H](C)[C@@H](C)O)=C3C2=CO1` [CHAETOVIRIDIN A], the IC50 (AGS [2]) is reported as greater than 10000 nM and the IC50 (MGC-803 [1]) is reported as greater than 10000 nM.

`CC[C@H](C)/C=C/C1=CC2=C(Cl)C(=O)[C@@]3(C)OC(=O)C(C(=O)[C@H](C)[C@@H](C)O)=C3C2=CN1C/C=C(\C)CCC=C(C)C` gave an Activity (MGC-803 [3]) of 0.25%, an Activity (MGC-803 [4]) of 2.79% and an Activity (MGC-803 [5]) of 6.78%. It also gave an Activity (AGS [6]) of 2.92%, an Activity (AGS [7]) of 2.33% and an Activity (MGC-803 [8]) of 0.73%. For the same compound, the viability at 0.2 µM (MGC-803 [9]) was 96.1%, the Activity (AGS [10]) was 18.59% and the Activity (AGS [11]) was 4.34%. The Activity (AGS [12]) was 2.94%, the viability at 5 µM (AGS [13]) was 9.55% and the viability at 1 µM (AGS [14]) was 53.3%. For the same compound, the Activity (MGC-803 [15]) was 91.5%, the Activity (MGC-803 [16]) was 2.55% and the IC50 (AGS [2]) was 120 nM. For the same compound, the viability at 1 µM (MGC-803 [17]) was 85%, the Activity (MGC-803 [18]) was “Dose-dependent effect” and the Activity (MGC-803 [19]) was 6.91%. For the same compound, the Activity (AGS [20]) was 5.05%, the Activity (AGS [21]) was “Dose-dependent effect” and the Activity (AGS [22]) was 3.16%. It also gave an IC50 (MGC-803 [1]) of 780 nM, an Activity (MGC-803 [23]) of 1.74% and an Activity (MGC-803 [24]) of 0.41%. It also gave an Activity (MGC-803 [25]) of 0.63%, a viability at 0.5 µM (MGC-803 [26]) of 96.1% and an Activity (AGS [27]) of 86.44%. For the same compound, the Activity (AGS [28]) was 23.07%, the viability at 0.2 µM (AGS [29]) was 89.6% and the viability at 0.5 µM (AGS [30]) was 88.1%. The viability at 5 µM (MGC-803 [31]) was 6.51%, the Activity (MGC-803 [32]) was 0.7% and the Activity (AGS [33]) was 1.67%. It also gave an Activity (AGS [34]) of 3.49%, an Activity (MGC-803 [35]) of 1.33% and an Activity (AGS [36]) of 5.54%.
